Screens (PubChem)
Env fusion inh = blocks HIV Env-driven cell-cell fusion; HeLa-JRFL Env/CEM21 cell fusion, luciferase; inhibition, % at 12.3 µM; hit rate 1.1% among 360,000; AID 651610;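 active = mean replicate inhibition score of at least 50 and every replicate individually at or above 50; inconclusive = only one of the two criteria met; inactive = mean below 50 and not all replicates reaching 50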
miR122 inh = miR-122 inhibition in Huh7 cells; Huh7 miR-122 Renilla luciferase sensor, 48 h; neutral wells = 0, positive control = 100; hit rate 0.3% among 340,000; activation (reporter increase), % at 12.5 µM;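 active = mean replicate activation score at least 90 and every replicate individually at or above 90; inconclusive = only one of the two criteria met; inactive = neither criterion met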;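 also: higher luciferase means less miR-122 activity so hits act as miR-122 inhibitors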
F508del corr = correctors of CFTR F508del function in bronchial epithelial cells; hit rate 0.36% among 350,000; CFBE cells, YFP halide quenching; stimulated with forskolin plus potentiator P3; % fluorescence drop versus neutral controls; activity (quench increase), % at 7.58 µM; AID 720511;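 active = mean added fluorescence quench of at least 8% versus neutral control, with both replicates also reaching 8%; inconclusive = only one of the mean or replicate conditions met; inactive = mean below 8% and not both replicates reaching 8%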;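 also: cells transiently co-express mutant CFTR-F508del with the halide-sensitive YFP; corrector assay measuring rescue of mutant channel to the surface after 24 h compound exposure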
Cneo AK release = causes C. neoformans cell lysis; adenylate kinase release luminescence, 4 h; normalised: neutral wells 0, clomiphene wells 100; lysis activity, % at 15 µM; hit rate 0.2% among 360,000; AID 651654;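 active = mean lysis activity across replicates of at least 80%, whatever share of replicates individually reach that level; inactive = mean lysis activity below 80%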
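Material: C. neoformans cells; Schedule: 4 h static compound exposure, 37 °C, read 1 h post-reagent; Measured by: adenylate kinase release luminescence; Read-out: signal increase indicating cell lysis; Controls: Clomiphene as positive lysis control.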
GSIS activator = primary screen for activators of insulin secretion dependent on glucose, INS-1E cells, GLuc reporter luminescence; INS-1E GLuc reporter insulin secretion, 2-3 h; activation, % at 16.6 µM; hit rate 0.61% among 370,000;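 active = lowest replicate activation of at least 40%, so every replicate reaches that level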
Ecoli rRNA inh = inhibits bacterial ribosomal RNA function over humanized ribosomes; E. coli WT GFP vs humanized-ribosome RFP mutants, fluorescence, 24 h; active compounds read low; DMSO median 0, no signal -100; hit rate 1.6% among 350,000; GFP signal change (wild-type ribosome), % (concentration not given with the values);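 active = significant combined selectivity score with lowered wild-type GFP, culture density cut under 30%, mutant RFP and density less affected; inactive = any of these conditions unmet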
Each line names hits and unclear results; the compound was inactive in the other large screens; ! = not confirmed by another sample; [ ] = remark or other dose. Shown are actives, neighbours in structure and some others; about 3.1% of the full set was active somewhere.

CN(C)C(=O)C[C@@H]1C[C@H]2c3cc(NC(=O)c4ccc5c(c4)OCO5)ccc3O[C@H]2[C@@H](CO)O1	none (no result: Env fusion inh)
O=C1c2ccccc2NC(c2cccc([N+](=O)[O-])c2)N1CCc1ccccc1 (centres undefined)	Ecoli rRNA inh -20
O=C(C[C@H]1CC[C@H](NC(=O)NC2CCCCC2)[C@@H](CO)O1)NCc1ccc(F)cc1	none
C[C@H](CO)N1C[C@H](C)[C@H](CN(C)Cc2ccc(C(F)(F)F)cc2)OCCCC[C@H](C)Oc2ccc(NC(=O)CCCN(C)C)cc2C1=O	none
CCOC(=O)C(CC)(CC)C(=O)/C=C/c1ccc(Br)cc1	GSIS activator 65 (no result: Env fusion inh, F508del corr, Ecoli rRNA inh)
CC(=O)COc1ccc2c(-c3ccccc3)cc(=O)oc2c1C	Ecoli rRNA inh -18 (no result: miR122 inh)
CC(C)CC#Cc1ccc([C@@H]2[C@@H](CO)N3CCCCN(C(=O)NC4CCCC4)C[C@H]23)cc1	F508del corr 9.8 (no result: Env fusion inh)
COc1cccc(NC(C)(C)c2nnnn2-c2c(C)cccc2C)c1	Ecoli rRNA inh -24
C/C=C/Cn1c(N2CCCCCC2)nc2c1c(=O)[nH]c(=O)n2C	GSIS activator 62 (no result: Env fusion inh, F508del corr, Ecoli rRNA inh)
Cn1c(=O)[nH]c(=O)c2c1nc(N1CCCCC1)n2C/C=N/Nc1ccc(C(=O)O)cc1	GSIS activator 49
NC1=NC2(CCCCC2)N=C(Nc2ccc(F)cc2F)N1	none (no result: F508del corr, GSIS activator, Ecoli rRNA inh)
Cc1ccc(C(=O)Nc2cccc(-c3cn4ccccc4n3)c2)cc1	Ecoli rRNA inh -29 (no result: Cneo AK release)
Cc1ccc2c(c1)[C@H]1[C@H](CO2)[C@H](c2ccccc2)[C@]2(C)C(=O)N(Cc3ccc(F)cc3)CC(=O)N12	Env fusion inh 62
CC(C)C[C@H](NC(=O)c1[nH]cnc1C(=O)N[C@@H](Cc1ccccc1)C(=O)OC(C)(C)C)C(=O)OC(C)(C)C	none
C=CC[C@H](CC(=O)NCCO)C(=O)N[C@H](COC(=O)[C@@H](CC=C)Cc1ccc(F)cc1)c1ccccc1	none
Cc1ccc(-c2cc(C(=O)Nc3c(C)n(C)n(-c4ccccc4)c3=O)[nH]n2)c(O)c1C	Ecoli rRNA inh -20 (no result: miR122 inh, Cneo AK release)
c1ccc(Nc2nc(N3CCCC3)nc(N3CCOCC3)n2)cc1	Env fusion inh 61 (no result: miR122 inh)
COc1cc(C(=O)Nc2ccc3c(c2)C(=O)c2ccccc2C3=O)cc(OC)c1OC	none (no result: F508del corr, Ecoli rRNA inh)
CC(=O)c1ccc(NC(=O)c2cc(CC(C)C)nc3ccccc23)cc1	Env fusion inh 58 (no result: GSIS activator)
Cc1ccc(S(=O)(=O)NNC(=O)Nc2ccc([N+](=O)[O-])cc2)c(C)c1	Ecoli rRNA inh -23
Cc1nc2ccccc2c(=O)n1/N=C/c1ccccc1	none (no result: Env fusion inh, F508del corr, GSIS activator, Ecoli rRNA inh)
CC(C)[C@H](NC(=O)c1ccccc1Cl)C(=O)Nc1nc(-c2ccccn2)cs1	Ecoli rRNA inh -29
CO[C@@H]1CN(C)C(=O)c2ccc(NC(=O)c3ccc4c(c3)OCO4)cc2OC[C@H](C)N(CCC(F)(F)F)C[C@@H]1C	none (no result: miR122 inh)
CNC(=S)N1N=C(c2cccs2)CC1c1ccc(OC)cc1 (centres undefined)	Ecoli rRNA inh -21 (no result: F508del corr, GSIS activator)
CCCCCCCCN1C(=O)[C@@H](CC(=O)NCCCOCCCC)C[C@@]2(C(=O)OC)C1=C[C@H](C(C)(C)C)O[C@@H]2C	none (no result: miR122 inh, Cneo AK release)
COCCNC(=O)C[C@H]1C=C[C@H](NS(=O)(=O)c2ccc(C)cc2)[C@H](CO)O1	none (no result: miR122 inh)
C[C@H]1CN([C@@H](C)CO)C(=O)c2cc(NC(=O)C3CCCCC3)ccc2O[C@@H]1CN(C)S(=O)(=O)c1cn(C)cn1	none
Cc1ccc2[nH]cc(C(=O)NCc3cccs3)c(=O)c2c1	Ecoli rRNA inh -24 (no result: Env fusion inh)
CNC[C@H]1Oc2ccc(NC(=O)NC(C)C)cc2CC(=O)N([C@H](C)CO)C[C@@H]1C	none (no result: Env fusion inh)
Cc1ccc(CNC(=O)C2CCCN(C(=O)Nc3ccc(F)cc3)C2)cc1 (centres undefined)	none
COc1ccc(OC)c(N(CC(=O)N2CCC(C)CC2)S(=O)(=O)c2ccc(OC)c(OC)c2)c1	none (no result: F508del corr, GSIS activator, Ecoli rRNA inh)
C[C@@H]1CN([C@@H](C)CO)C(=O)Cc2cc(NC(=O)Nc3ccc(C(F)(F)F)cc3)ccc2O[C@@H]1CN(C)S(=O)(=O)c1ccc(F)cc1	none (no result: Cneo AK release)
Cc1ccc(S(=O)(=O)NC(=NCC(=O)O)c2ccc(F)cc2)cc1	none (no result: F508del corr, GSIS activator, Ecoli rRNA inh)
CCCN1C[C@H](C)[C@@H](OC)CN(C)C(=O)c2cc(NC(=O)NC3CCCC3)ccc2OC[C@H]1C	none (no result: Env fusion inh, miR122 inh, F508del corr, Cneo AK release)
Cc1cccc(NC(=O)Nc2ccc(Cl)c(Cl)c2)n1	Ecoli rRNA inh -26
CO[C@@H]1CN(C)C(=O)c2ccc(NC(C)=O)cc2OC[C@H](C)N(C(=O)c2ccc(F)cc2)C[C@@H]1C	none
N#CC1=C(N)NC(SCC(=O)c2ccc(Br)cc2)=C(C#N)C12CCCCC2	none (no result: F508del corr)
Cc1c(OC(C(=O)O)c2ccccc2)ccc2c(-c3ccccc3)cc(=O)oc12 (centres undefined)	Ecoli rRNA inh -25 (no result: Cneo AK release)
CC(C)CC#Cc1ccc([C@@H]2[C@H](CO)N3CCCCN(C(=O)NC4CCCC4)C[C@@H]23)cc1	none (no result: Env fusion inh)
O=C(c1ccc(Cl)c(Cl)c1)N1CCC(=O)N(C(COCc2cccc(Cl)c2)Cc2ccccc2)CC1 (centres undefined)	Env fusion inh 91 (no result: GSIS activator, Ecoli rRNA inh)
O=C(COC(=O)c1ccco1)Nc1nc2c(F)c(F)c(F)cc2s1	none (no result: miR122 inh)
CCn1c(-c2ccc(C)cc2)n[nH]c1=S	none (no result: F508del corr, GSIS activator, Ecoli rRNA inh)
C[C@H](CO)N1C[C@H](C)[C@H](CN(C)S(=O)(=O)c2cccc(F)c2)Oc2cc(Br)ccc2S1(=O)=O	Env fusion inh 78![16.7 µM]
Cc1ccc(S(=O)(=O)N[C@@H]2CC[C@@H](CC(=O)NC3CCCCC3)O[C@H]2CO)cc1	none (no result: miR122 inh)
COc1ccc([C@H]2CC(=O)C=C(c3ccc(-c4ccccc4)cc3)C2)cc1OC	none (no result: miR122 inh)
CNC(=O)C[C@H]1CC[C@@H]2[C@H](COC[C@H](O)CN2S(=O)(=O)c2ccccc2Cl)O1	none (no result: Env fusion inh)
Cc1onc(-c2ccc3c(c2)OCO3)c1-c1ccc2[nH]ccc2c1	none
